Results published in ChEMBL document CHEMBL5705905, “Pharmacological targeting of kinases MST1 and MST2 augments tissue repair and regeneration” (Sci Transl Med, 2016).
Activity calls are given as the source filed them. The calls are words filed in the database; no cut-off is given here.

Tests used:
[1] = system: HepG2; test: Inhibition of Flag-tagged MST1 Y101F mutant (unknown origin) in human HepG2 cells assessed as MOB1 phosphorylation level at 0.3 to 10 uM by immunoblot analysis; format: cell-based; settings: dose 0.3-10 µM
[2] = biological target: Tyrosine-protein kinase TXK (Homo sapiens) (UniProt P42681); test: Inhibition of TXK (unknown origin) assessed as remaining activity at 1 uM by Kinome scan method relative to control
[3] = biological target: Cyclin-dependent kinase 2 homolog (Plasmodium falciparum (isolate K1 / Thailand)) (UniProt Q07785); test: Inhibition of Plasmodium falciparum PK5 assessed as remaining activity at 1 uM by Kinome scan method relative to control
[4] = biological target: Mitogen-activated protein kinase 15 (Homo sapiens) (UniProt Q8TD08); test: Inhibition of ERK8 (unknown origin) assessed as remaining activity at 1 uM by Kinome scan method relative to control
[5] = biological target: Serine/threonine-protein kinase PAK 1 (Homo sapiens) (UniProt Q13153); test: Inhibition of PAK1 (unknown origin) assessed as remaining activity at 1 uM by Kinome scan method relative to control
[6] = biological target: Ribosomal protein S6 kinase alpha-4 (Homo sapiens) (UniProt O75676); test: Inhibition of C-terminal kinase domain RPS6KA4 (unknown origin) assessed as remaining activity at 1 uM by Kinome scan method relative to control
Outline: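 Active-site-dependent competition-binding (KINOMEscan) panel of 468 kinases, test compound at 1 μM (from a 10 mM DMSO stock). Read-out is ctrl% = (test signal − positive control signal)/(negative control signal − positive control signal) × 100. DMSO is the negative control (100%) and a control compound is the positive control (0%). Lower ctrl% means tighter binding.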

[7] = biological target: Tyrosine-protein kinase CSK (Homo sapiens) (UniProt P41240); test: Inhibition of CSK (unknown origin) assessed as remaining activity at 1 uM by Kinome scan method relative to control
Outline: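 Active-site-dependent competition-binding profiling (KINOMEscan) at 1 μM against a 468-kinase panel; compound supplied from a 10 mM DMSO stock. Read-out is ctrl% = (test signal − positive control signal)/(negative control signal − positive control signal) × 100. DMSO is the negative control (100%) and a control compound the positive control (0%). Lower ctrl% means tighter binding.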

[8] = biological target: Tyrosine-protein kinase JAK1 (Homo sapiens, UniProt P23458); test: Binding affinity to JAK1 JH2domain-pseudokinase (unknown origin) assessed as dissociation constant
[9] = AUC (0 to t) in male Sprague-Dawley rat at 10 mg/kg, po measured for 24 hrs by LC-MS/MS analysis; format: ADME, organism-based; settings: in vivo
Outline: (§1)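 Sprague-Dawley rats, single intravenous or oral dose. Parameters (half-life, AUC, bioavailability) reported in a supplementary table.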

[10] = biological target: Ribosomal protein S6 kinase alpha-1 (Homo sapiens) (UniProt Q15418); test: Inhibition of N-terminal kinase domain RSK1 (unknown origin) assessed as remaining activity at 1 uM by Kinome scan method relative to control
[11] = system: Receptor-type tyrosine-protein kinase FLT3 (Homo sapiens), P36888 [UNDEFINED MUTATION]; test: Inhibition of FLT3 […]/D835V mutant (unknown origin) assessed as remaining activity at 1 uM by Kinome scan method relative to control
[12] = system: Mus musculus; test: Anti-colitis activity against DSS-induced mouse assessed as high Ki67-positive proliferating cells at 1 mg/kg, ip administrated daily for 8 days by IHC staining; format: functional, organism-based; settings: Colon, time 8.0 day
Outline: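 Wild-type mice received oral DSS for 7 days with vehicle or 1 mg/kg daily. Colon sections were stained by IHC for YAP, BrdU and Ki67, and positive cells were quantified per animal. Means ± SD, n = 10, Student's t test.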

[13] = biological target: Serine/threonine-protein kinase TAO2 (Homo sapiens) (UniProt Q9UL54); test: Inhibition of TAOK2 (unknown origin) assessed as remaining activity at 1 uM by Kinome scan method relative to control
[14] = system: Receptor-type tyrosine-protein kinase FLT3 (Homo sapiens), P36888 [D835Y]; test: Inhibition of FLT3 D835Y mutant (unknown origin) assessed as remaining activity at 1 uM by Kinome scan method relative to control
[15] = system: HepG2; test: Inhibition of Flag-tagged MST1 Y101F/D109A mutant (unknown origin) in human HepG2 cells assessed as MOB1 phosphorylation level at 3 uM by immunoblot analysis; format: cell-based
[16] = biological target: Serine/threonine-protein kinase LATS1 (Homo sapiens) (UniProt O95835); test: Inhibition of LATS1 (unknown origin) assessed as remaining activity at 1 uM by Kinome scan method relative to control
[17] = species: Homo sapiens; test: Inhibition of recombinant His-tagged full-length MST1 Y101F mutant (unknown origin) expressing in Escherichia coli assessed as GST-tagged MOB1 phosphorylation level at 0.01 to 1 uM incubated for 15 min by immunoblot analysis; settings: dose 0.01-1 µM
[18] = biological target: Ephrin type-A receptor 8 (Homo sapiens) (UniProt P29322); test: Inhibition of EPHA8 (unknown origin) assessed as remaining activity at 1 uM by Kinome scan method relative to control
[19] = Cmax in male Sprague-Dawley rat at 5 mg/kg, iv measured for 24 hrs by LC-MS/MS analysis; format: ADME, organism-based; settings: in vivo; outline: as §1
[20] = biological target: Phosphatidylinositol 4,5-bisphosphate 3-kinase catalytic subunit beta isoform (Homo sapiens) (UniProt P42338); test: Inhibition of PIK3CB (unknown origin) assessed as remaining activity at 1 uM by Kinome scan method relative to control
[21] = biological target: Serine/threonine-protein kinase TBK1 (Homo sapiens) (UniProt Q9UHD2); test: Inhibition of TBK1 (unknown origin) assessed as remaining activity at 1 uM by Kinome scan method relative to control
[22] = system: HepG2; test: Induction of apoptosis in human HepG2 cells assessed as necrosis cells at 3 uM by annexinV staining (Rvb =0.04 %); format: functional
[23] = system: Receptor-type tyrosine-protein kinase FLT3 (Homo sapiens), P36888 [UNDEFINED MUTATION]; test: Inhibition of FLT3 ITD mutant (unknown origin) assessed as remaining activity at 1 uM by Kinome scan method relative to control
[24] = Acute toxicity in mouse assessed as increase in CK19-positive cells at 1 mg/kg,ip administrated once a daily for 3 weeks by H and E staining based immunohistochemical analysis relative to control; format: organism-based, Liver; settings: in vivo, 504 h
Outline: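 Postnatal mice dosed from 10 days of age with vehicle or 1 mg/kg once per day for 21 days (3 weeks). Vehicle is 0.1% citric acid aqueous solution containing 20% Kolliphor HS 15. Liver sections stained with H&E and by IHC for CK19 and BrdU, with positive cells quantified (n = 3). Liver/body weight ratio recorded (n = 4). Values are means ± SD versus vehicle, Student's t test.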

[25] = Inhibition of phosphorylated ABL1 T315I mutant (unknown origin) in presence of ATP by enzymatic assay; parameters: species or system Homo sapiens

Chain of Tyrosine-protein kinase TXK (Homo sapiens) (P42681 whole entry): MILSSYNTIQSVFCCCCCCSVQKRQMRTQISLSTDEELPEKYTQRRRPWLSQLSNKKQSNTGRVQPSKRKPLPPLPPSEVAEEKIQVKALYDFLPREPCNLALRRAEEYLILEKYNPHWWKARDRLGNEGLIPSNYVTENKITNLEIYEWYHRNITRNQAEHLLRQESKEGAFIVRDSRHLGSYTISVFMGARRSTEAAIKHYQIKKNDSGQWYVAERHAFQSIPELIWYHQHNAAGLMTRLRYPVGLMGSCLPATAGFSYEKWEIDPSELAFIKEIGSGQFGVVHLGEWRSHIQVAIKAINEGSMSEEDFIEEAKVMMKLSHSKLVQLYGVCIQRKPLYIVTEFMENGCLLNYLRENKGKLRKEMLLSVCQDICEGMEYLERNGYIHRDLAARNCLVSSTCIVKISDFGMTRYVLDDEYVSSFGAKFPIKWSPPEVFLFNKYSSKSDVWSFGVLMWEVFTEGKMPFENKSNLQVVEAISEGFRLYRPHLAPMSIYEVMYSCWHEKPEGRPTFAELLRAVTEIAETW
Chain of Tyrosine-protein kinase JAK1 (P23458 whole entry): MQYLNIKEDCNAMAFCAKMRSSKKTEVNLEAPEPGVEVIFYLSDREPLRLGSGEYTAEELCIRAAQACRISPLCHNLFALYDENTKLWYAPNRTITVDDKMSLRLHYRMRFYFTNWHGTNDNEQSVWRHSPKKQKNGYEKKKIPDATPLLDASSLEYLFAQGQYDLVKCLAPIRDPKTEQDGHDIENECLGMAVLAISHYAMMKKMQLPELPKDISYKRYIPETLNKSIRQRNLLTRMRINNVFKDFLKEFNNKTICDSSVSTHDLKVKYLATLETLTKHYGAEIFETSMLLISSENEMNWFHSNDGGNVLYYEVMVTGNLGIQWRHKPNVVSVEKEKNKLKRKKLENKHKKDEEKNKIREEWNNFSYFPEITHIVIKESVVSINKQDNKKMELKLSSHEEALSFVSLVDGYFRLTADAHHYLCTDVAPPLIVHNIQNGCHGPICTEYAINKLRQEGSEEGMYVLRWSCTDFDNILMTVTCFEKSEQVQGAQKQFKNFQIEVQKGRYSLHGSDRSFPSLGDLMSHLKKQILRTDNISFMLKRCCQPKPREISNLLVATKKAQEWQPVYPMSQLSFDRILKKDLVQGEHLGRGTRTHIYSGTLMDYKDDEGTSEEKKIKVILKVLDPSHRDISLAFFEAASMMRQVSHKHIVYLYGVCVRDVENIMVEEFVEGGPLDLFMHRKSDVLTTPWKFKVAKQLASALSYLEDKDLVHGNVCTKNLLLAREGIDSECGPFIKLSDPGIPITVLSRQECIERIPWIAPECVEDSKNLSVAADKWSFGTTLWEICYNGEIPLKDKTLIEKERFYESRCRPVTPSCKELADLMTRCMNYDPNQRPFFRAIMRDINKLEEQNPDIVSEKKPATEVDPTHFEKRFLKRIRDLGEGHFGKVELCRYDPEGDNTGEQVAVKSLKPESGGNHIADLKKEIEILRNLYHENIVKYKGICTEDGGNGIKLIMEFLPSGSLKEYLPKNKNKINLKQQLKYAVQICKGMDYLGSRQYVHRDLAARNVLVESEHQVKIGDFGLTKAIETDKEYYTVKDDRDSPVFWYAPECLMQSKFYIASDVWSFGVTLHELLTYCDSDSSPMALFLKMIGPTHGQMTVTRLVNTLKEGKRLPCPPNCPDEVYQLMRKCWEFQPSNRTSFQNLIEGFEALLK
Chain of Serine/threonine-protein kinase LATS1 (Homo sapiens) (O95835 whole entry): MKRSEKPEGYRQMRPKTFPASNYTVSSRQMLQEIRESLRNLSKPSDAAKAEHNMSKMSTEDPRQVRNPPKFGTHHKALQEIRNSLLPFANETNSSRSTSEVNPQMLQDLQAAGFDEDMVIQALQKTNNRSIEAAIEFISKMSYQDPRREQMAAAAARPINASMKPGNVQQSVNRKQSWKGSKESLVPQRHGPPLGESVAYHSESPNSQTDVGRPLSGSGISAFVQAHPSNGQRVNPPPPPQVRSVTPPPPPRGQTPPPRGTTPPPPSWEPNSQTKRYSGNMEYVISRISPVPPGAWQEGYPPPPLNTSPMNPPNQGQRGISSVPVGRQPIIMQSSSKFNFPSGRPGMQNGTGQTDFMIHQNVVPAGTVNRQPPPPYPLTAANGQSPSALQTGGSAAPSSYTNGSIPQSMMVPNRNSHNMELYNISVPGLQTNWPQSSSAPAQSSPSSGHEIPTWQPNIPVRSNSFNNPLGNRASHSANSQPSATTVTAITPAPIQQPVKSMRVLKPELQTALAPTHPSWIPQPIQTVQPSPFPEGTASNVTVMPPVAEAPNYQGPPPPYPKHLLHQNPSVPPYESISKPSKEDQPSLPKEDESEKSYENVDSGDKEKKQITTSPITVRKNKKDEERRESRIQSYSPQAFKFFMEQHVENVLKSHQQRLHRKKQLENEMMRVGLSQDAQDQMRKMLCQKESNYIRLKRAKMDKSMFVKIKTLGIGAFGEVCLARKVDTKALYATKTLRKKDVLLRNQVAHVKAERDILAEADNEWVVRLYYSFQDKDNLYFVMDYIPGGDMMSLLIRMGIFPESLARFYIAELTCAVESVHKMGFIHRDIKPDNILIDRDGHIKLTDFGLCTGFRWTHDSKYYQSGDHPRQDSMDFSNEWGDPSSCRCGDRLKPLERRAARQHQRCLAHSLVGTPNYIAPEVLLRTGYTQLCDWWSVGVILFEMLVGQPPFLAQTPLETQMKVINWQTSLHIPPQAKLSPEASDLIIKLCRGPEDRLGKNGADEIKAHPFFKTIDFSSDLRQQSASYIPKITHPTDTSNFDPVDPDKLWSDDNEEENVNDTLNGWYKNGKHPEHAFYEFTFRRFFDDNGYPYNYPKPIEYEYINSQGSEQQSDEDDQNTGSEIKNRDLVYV
Chain of Phosphatidylinositol 4,5-bisphosphate 3-kinase catalytic subunit beta isoform (Homo sapiens) (P42338 whole entry, looked up, canonical isoform): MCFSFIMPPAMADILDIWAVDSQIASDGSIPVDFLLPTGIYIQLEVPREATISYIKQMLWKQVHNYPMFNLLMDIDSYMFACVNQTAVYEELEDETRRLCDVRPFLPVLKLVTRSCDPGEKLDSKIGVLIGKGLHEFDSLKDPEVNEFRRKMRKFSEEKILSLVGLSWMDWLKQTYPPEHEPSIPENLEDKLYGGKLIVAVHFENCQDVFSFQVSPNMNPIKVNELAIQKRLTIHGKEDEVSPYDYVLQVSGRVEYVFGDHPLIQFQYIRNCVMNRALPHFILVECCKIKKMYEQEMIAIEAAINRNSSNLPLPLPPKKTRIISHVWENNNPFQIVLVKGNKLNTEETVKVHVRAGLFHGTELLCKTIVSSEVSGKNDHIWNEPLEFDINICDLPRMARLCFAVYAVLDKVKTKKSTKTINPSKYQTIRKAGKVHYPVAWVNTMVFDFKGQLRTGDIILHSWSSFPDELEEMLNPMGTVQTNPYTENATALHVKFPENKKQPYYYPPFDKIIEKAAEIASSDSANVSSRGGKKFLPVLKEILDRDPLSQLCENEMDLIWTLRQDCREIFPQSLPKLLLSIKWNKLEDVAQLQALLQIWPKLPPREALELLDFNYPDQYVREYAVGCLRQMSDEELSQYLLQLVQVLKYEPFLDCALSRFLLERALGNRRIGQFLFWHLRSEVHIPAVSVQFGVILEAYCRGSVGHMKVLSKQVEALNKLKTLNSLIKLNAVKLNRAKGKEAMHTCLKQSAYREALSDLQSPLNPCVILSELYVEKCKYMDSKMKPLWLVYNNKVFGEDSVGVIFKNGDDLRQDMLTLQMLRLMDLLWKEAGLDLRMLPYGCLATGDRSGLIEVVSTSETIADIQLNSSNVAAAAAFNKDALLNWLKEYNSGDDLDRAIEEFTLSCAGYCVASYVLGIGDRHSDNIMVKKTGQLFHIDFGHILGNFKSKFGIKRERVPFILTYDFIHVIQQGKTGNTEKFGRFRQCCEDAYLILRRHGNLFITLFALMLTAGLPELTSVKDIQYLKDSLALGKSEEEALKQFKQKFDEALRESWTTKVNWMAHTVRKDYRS
Chain of Mitogen-activated protein kinase 15 (Homo sapiens) (Q8TD08 whole entry): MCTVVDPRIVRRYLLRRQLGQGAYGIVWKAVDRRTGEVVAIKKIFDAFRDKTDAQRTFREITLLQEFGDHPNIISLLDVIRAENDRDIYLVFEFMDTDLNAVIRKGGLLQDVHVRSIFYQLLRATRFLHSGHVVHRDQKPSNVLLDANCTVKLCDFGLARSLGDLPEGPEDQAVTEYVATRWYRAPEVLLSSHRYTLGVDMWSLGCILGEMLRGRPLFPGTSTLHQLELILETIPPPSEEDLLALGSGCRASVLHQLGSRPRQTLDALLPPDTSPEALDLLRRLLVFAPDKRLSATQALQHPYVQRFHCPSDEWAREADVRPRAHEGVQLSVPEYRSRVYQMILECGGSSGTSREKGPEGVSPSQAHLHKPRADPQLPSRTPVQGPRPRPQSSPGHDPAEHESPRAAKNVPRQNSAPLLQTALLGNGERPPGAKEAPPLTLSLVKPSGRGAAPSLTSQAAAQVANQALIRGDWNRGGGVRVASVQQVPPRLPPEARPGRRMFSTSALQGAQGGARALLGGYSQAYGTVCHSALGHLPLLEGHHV
Chain of Cyclin-dependent kinase 2 homolog (Plasmodium falciparum (isolate K1 / Thailand)) (Q07785 whole entry): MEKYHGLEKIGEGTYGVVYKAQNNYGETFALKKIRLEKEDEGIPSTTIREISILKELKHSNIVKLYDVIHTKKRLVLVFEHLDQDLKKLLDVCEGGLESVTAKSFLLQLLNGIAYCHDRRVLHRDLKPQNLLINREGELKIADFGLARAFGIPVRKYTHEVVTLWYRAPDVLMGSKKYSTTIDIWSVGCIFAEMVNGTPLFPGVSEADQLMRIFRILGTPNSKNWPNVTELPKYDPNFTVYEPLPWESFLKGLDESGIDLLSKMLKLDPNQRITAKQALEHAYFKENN

CN1C(=O)c2sccc2N(C)c2nc(Nc3ccc(S(N)(=O)=O)cc3)ncc21
inhibition [1]: Active
Activity [2]: 90%
Activity [3]: 93%
Activity [4]: 79%
Activity [5]: 100%
Activity [6]: 69%
Activity [7]: 100%
Kd [8]: 22 nM
AUC(0-t) at 24 h [9]: 993 ng·h/mL
Activity [10]: 91%
Activity [11]: 27%
Activity [12]: Active
Activity [13]: 3.4%
Activity [14]: 86%
inhibition [15]: Active
Activity [16]: 100%
inhibition [17]: Active
Activity [18]: 100%
Cmax [19]: 1140 ng/mL
Activity [20]: 72%
Activity [21]: 90%
Activity [22]: 0.05%
Activity [23]: 91%
Activity [24]: 15%
IC50 [25]: 16.6 nM
